Ki and IC50 data for 11 compounds are collected here from ChEMBL document CHEMBL1134623, “Design and synthesis of a series of (2R)-N(4)-hydroxy-2-(3-hydroxybenzyl)-N(1)- [(1S,2R)-2-hydroxy-2,3-dihydro-1H-inden-1-yl]butanediamide derivatives as potent, selective, and orally bioavailable aggrecanase inhibitors” (J Med Chem, 2001).

A value given as a limit tells only on which side of the number the result lay.

The target in one assay is T1, Interstitial collagenase (Homo sapiens, UniProt P03956).
T1 sequence (P03956 whole entry): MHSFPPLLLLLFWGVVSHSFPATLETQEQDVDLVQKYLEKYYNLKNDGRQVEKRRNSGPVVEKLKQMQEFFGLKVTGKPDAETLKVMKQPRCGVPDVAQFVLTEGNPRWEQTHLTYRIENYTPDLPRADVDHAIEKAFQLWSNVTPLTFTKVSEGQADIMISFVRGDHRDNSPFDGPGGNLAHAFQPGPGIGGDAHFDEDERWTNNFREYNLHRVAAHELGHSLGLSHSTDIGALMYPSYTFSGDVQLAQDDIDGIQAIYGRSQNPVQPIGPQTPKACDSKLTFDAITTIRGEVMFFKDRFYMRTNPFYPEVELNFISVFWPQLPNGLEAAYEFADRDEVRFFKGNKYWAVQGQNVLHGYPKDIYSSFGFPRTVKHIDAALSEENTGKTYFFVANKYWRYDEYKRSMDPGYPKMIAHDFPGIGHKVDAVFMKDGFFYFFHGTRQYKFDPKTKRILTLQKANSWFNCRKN
As to the kind of experiment: Inhibition of matrix metalloprotease-1.

Assay [1] addresses Matrix metalloproteinase-9 (Homo sapiens, UniProt P14780). As to the kind of experiment: Inhibition of human matrix metalloprotease-9.
For another assay, the target named is Neutrophil collagenase (Homo sapiens, UniProt P22894). As to the kind of experiment: Inhibition of matrix metalloprotease-8.
Assay [2] addresses 72 kDa type IV collagenase (Homo sapiens, UniProt P08253). As to the kind of experiment: Inhibition of matrix metalloprotease-2.
Assay [3] is described as follows: Inhibition of aggrecanase. Set-up: species or system Homo sapiens. The gist of the method: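 Enzyme was a partially purified preparation from IL-1-stimulated bovine nasal cartilage. No amino acid sequence was available for it when screening began.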

Sequence of 72 kDa type IV collagenase (P08253 whole entry): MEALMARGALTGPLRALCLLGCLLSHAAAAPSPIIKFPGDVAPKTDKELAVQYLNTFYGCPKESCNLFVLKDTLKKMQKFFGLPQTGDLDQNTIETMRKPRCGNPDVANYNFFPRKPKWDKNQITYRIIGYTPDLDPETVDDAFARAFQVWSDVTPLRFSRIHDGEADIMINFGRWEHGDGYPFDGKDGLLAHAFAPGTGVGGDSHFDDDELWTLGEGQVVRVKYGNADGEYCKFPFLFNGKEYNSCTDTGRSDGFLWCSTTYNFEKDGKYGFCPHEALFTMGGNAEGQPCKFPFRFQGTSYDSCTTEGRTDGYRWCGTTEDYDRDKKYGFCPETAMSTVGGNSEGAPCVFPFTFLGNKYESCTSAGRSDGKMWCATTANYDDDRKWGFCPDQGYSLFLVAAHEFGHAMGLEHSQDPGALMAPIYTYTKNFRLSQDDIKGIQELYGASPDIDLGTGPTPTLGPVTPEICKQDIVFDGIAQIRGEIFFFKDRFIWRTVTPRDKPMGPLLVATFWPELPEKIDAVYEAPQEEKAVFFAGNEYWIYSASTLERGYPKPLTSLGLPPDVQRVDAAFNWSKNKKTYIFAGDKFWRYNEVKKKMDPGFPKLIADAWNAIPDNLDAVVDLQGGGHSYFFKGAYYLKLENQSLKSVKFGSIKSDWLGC
Sequence of Neutrophil collagenase (P22894 whole entry): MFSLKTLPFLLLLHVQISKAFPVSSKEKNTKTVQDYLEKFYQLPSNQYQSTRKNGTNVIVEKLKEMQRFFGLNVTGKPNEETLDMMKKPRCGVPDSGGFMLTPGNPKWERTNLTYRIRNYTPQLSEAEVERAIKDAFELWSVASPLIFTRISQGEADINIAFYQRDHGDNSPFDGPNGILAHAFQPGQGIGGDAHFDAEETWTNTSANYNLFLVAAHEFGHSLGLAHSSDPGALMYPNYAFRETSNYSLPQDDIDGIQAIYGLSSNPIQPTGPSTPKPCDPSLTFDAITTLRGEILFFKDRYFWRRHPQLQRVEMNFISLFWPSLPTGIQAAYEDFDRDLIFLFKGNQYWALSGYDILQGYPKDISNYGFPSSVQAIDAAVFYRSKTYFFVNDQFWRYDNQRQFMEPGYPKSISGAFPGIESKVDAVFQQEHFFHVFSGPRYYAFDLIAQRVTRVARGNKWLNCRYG
Sequence of Matrix metalloproteinase-9 (P14780 whole entry): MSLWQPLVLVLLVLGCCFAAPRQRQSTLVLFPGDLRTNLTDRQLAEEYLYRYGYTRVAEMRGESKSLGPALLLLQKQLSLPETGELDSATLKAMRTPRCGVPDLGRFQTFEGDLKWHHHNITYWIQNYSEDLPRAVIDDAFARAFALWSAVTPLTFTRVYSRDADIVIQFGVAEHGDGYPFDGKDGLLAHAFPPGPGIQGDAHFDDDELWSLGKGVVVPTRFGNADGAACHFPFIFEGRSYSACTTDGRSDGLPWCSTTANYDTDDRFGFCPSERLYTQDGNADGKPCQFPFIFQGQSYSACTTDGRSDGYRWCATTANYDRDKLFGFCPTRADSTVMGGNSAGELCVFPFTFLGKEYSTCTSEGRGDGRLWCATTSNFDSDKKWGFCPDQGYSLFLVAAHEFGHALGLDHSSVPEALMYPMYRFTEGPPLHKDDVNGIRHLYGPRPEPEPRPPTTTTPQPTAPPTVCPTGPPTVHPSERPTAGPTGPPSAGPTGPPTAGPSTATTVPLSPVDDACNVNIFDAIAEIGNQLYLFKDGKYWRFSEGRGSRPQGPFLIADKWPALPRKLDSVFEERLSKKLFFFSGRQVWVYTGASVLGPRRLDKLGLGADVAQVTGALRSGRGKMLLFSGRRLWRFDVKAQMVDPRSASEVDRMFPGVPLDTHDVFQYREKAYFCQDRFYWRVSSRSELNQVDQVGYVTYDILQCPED

For the compound `O=C(C[C@@H](Cc1ccc(O)cc1)C(=O)N[C@H]1c2ccccc2C[C@H]1O)NO`, the Ki stood at 946 nM on Interstitial collagenase, 166 nM in assay [1], 70 nM at Neutrophil collagenase and 408 nM in assay [2]. This compound also gave an IC50 in assay [3] of 182 nM.

On to `O=C(C[C@@H](Cc1ccc(O)cc1)C(=O)N[C@@H]1CCc2ccccc21)NO`, for which the Ki at Interstitial collagenase turned out to be 75000 nM; in assay [1], 21200 nM; at Neutrophil collagenase it was 15300 nM; in assay [2] it was 31600 nM. It took 1310 nM to reach half-maximal inhibition in assay [3] (IC50).

For the compound `O=C(NO)[C@@H](NCC1CC1)[C@@H](Cc1cccc(O)c1)C(=O)N[C@H]1c2ccccc2C[C@H]1O`, the Ki at Interstitial collagenase was 33200 nM; in assay [1], 4470 nM; on Neutrophil collagenase it was 171 nM; in assay [2] it was 6300 nM. In assay [3], this compound gave an IC50 of 12 nM.

For the compound `O=C(C[C@@H](Cc1cccc(O)c1)C(=O)N[C@H]1c2ccccc2C[C@H]1O)NO`, the inhibition constant (Ki) came out at 31000 nM at Interstitial collagenase, 3320 nM in assay [1], 8600 nM at Neutrophil collagenase and 1510 nM in assay [2]. Further, half-maximal inhibition in assay [3] (IC50) required 64 nM.

For the compound `COc1ccc(C[C@H](CC(=O)NO)C(=O)N[C@H]2c3ccccc3C[C@H]2O)cc1`, the Ki at Interstitial collagenase was 1160 nM; in assay [1] it was 203 nM; at Neutrophil collagenase, 9.2 nM; in assay [2], 52 nM. For the same compound, in assay [3], the midpoint of inhibition, the IC50, lay at 16.4 nM.

With `O=C(C[C@@H](Cc1ccc2c(c1)OCO2)C(=O)N[C@H]1c2ccccc2C[C@H]1O)NO`, the Ki at Interstitial collagenase is 50000 nM; in assay [1], 22000 nM; at Neutrophil collagenase it was 40000 nM; in assay [2] it was 35000 nM. The compound further showed an IC50 in assay [3] of 790 nM.

Regarding `CNC(=O)[C@H](Cc1ccc(OC)cc1)NC(=O)[C@@H](CC(=O)NO)Cc1ccc(O)cc1`, the inhibition constant Ki turned out to be 10.7 nM on Interstitial collagenase, 3.2 nM in assay [1], 0.45 nM at Neutrophil collagenase and 4.3 nM in assay [2]. In assay [3], the midpoint of inhibition, the IC50, lay at 332 nM.

In the case of `CC(C)C[C@H](CC(=O)NO)C(=O)N[C@@H]1c2ccccc2C[C@@H]1O`, the Ki at Interstitial collagenase was 1090 nM; in assay [1], 4200 nM; on Neutrophil collagenase, 303 nM; in assay [2], 1530 nM. This compound also returned an IC50 in assay [3] of 13300 nM.

As for `CC(C)C[C@H](CC(=O)NO)C(=O)N[C@H]1c2ccccc2C[C@H]1O`, the inhibition constant (Ki) at Interstitial collagenase came to 82 nM; in assay [1] it was 162 nM; at Neutrophil collagenase, 37 nM; in assay [2], 73 nM. The compound also had an IC50 in assay [3] of 1700 nM.

With `COc1cccc(C[C@H](CC(=O)NO)C(=O)N[C@H]2c3ccccc3C[C@H]2O)c1`, the inhibition constant Ki on Interstitial collagenase turned out to be 95500 nM; in assay [1] it was 15500 nM; on Neutrophil collagenase, 1190 nM; in assay [2], 6600 nM. In assay [3], this compound displayed an IC50 of 3140 nM.

For the compound `CNC(=O)[C@H](Cc1ccc(OC)cc1)NC(=O)[C@@H](CC(=O)NO)CC(C)C`, the Ki was less than 1 nM in assay [1] and 0.7 nM on Neutrophil collagenase. The compound further yielded an IC50 in assay [3] of 368 nM.

By Ki is commonly meant a measure of affinity in units of concentration, obtained from inhibition or displacement. Higher therefore signals weaker binding. As a reminder, the IC50 is the concentration needed to halve the response being measured. A low value points to greater potency.
